Drawing on ChEMBL document CHEMBL3397000, “Rapid synthesis of 4-arylchromenes from ortho-substituted alkynols: A versatile access to restricted isocombretastatin A-4 analogues as antitumor agents” (Eur J Med Chem, 2015), this text covers GI50, IC50 and inhibition for 10 compounds.

The nature of assay [1]: Cytotoxicity against human HCT116 cells after 72 hrs by CellTitre-Blue assay. Type of assay: functional. The settings on record: HCT-116, 72 h.
The nature of assay [2]: Inhibition of sheep brain tubulin polymerization by DAPI staining-based fluorescence assay. Also noted: species or system Ovis aries. In a few lines:
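Tubulin was purified by two assembly–disassembly cycles and held at ~2–3 mg/mL in MES assembly buffer with MgCl₂, EGTA and GTP, pH 6.6. Assembly was followed continuously at 37 °C by DAPI fluorescence. IC50 is the concentration halving the maximum assembly rate versus the no-compound rate; mean of three experiments. Reference agents were run the same day.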

Assay [3] can be described thus: Cytotoxicity against human H1299 cells after 72 hrs by CellTitre-Blue assay. Type of assay: functional. The settings on record: NCI-H1299, 72 h. In short, it runs like this: (§1)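 ATCC lines grown in DMEM (4.5 g/L glucose) with 10% FCS and 1% glutamine at 37 °C, 5% CO₂. Seeded at 5×10³ cells/well and cultured 24 h. Compound added from DMSO (final <0.1%) for 72 h. Resazurin (CellTiter-Blue) added for 2 h, then fluorescence read at ex 560/em 590 nm. IC50 is the 50% fluorescence drop versus untreated cells, in triplicate.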

The test system of the next assay is MDA-MB-231. The experiment in a line: Cytotoxicity against human MDA-MB-231 cells after 72 hrs by CellTitre-Blue assay. Type of assay: functional. Conditions: MDA-MB-231, 72 h. In a few lines:
as §1

A further assay concerns K562. Kind of assay: Cytotoxicity against human K562 cells after 72 hrs by CellTitre-Blue assay. Type of assay: functional. The settings on record: K562, 72 h. In short, it runs like this:
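Cells were kept in RPMI 1640 with 10% FCS and 1% glutamine, humidified, 37 °C, 5% CO₂. Plated at 5×10³ cells/well, grown 24 h, then exposed 72 h to compound delivered in DMSO (below 0.1% final). Viability was read by resazurin reduction over 2 h (fluorescence ex 560, em 590 nm). IC50 is the 50% signal loss relative to untreated wells; triplicate runs.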

The species named for the next assay is Ovis aries. Kind of assay: Inhibition of sheep brain tubulin polymerization at 10 uM by DAPI staining-based fluorescence assay.
Assay [4] is described as follows: Cytotoxicity against human HCT116 cells at 10 uM after 72 hrs by CellTitre-Blue assay. Type of assay: functional. The settings on record: HCT-116, 72 h.

Take `COc1ccc(/C=C\c2cc(OC)c(OC)c(OC)c2)cc1O` [COMBRETASTATIN A4]: the concentration for 50% growth inhibition (GI50) in assay [1] was determined as 2.1 nM; in assay [3], 5.1 nM; with MDA-MB-231, 3.2 nM; in the assay with K562 it was 4.3 nM. This compound returned an IC50 in assay [2] of 1.4 µM.

Regarding `COc1ccc2c(c1N)OCC=C2c1cc(OC)c(OC)c(OC)c1`, the GI50 in assay [1] is 50 nM; in assay [3], 60 nM; in the assay on MDA-MB-231, 65 nM; with K562 it was 60 nM. In addition, the IC50 in assay [2] was determined as 5 µM.

Compound `COc1ccc2c(c1Br)OCC=C2c1cc(OC)c(OC)c(OC)c1` had a GI50 in assay [1] of 300 nM. For the same compound, in the assay filed under Ovis aries, the inhibition was < 10%.

On to `C=C(c1ccc(OC)c(O)c1)c1cc(OC)c(OC)c(OC)c1`, for which the GI50 in assay [1] turned out to be 2.2 nM; in assay [3] it was 5 nM; in the assay on MDA-MB-231, 4.1 nM; in the assay on K562, 5.2 nM. Besides, it took 2.2 µM to reach half-maximal inhibition in assay [2] (IC50).

For `COc1ccc2c(c1O)OCCC2c1cc(OC)c(OC)c(OC)c1` (stereo not drawn), the GI50 in assay [1] stood at 75 nM; in assay [3] it was 80 nM; in the assay on MDA-MB-231, 60 nM; in the assay on K562, 75 nM. The compound also had an IC50 in assay [2] of 6.2 µM.

Regarding `COc1ccc2c(c1N)OCCC2c1cc(OC)c(OC)c(OC)c1` (stereo not drawn), the concentration for 50% growth inhibition (GI50) in assay [1] amounted to 50 nM; in assay [3] it was 60 nM; in the assay on MDA-MB-231, 65 nM; in the assay with K562 it was 70 nM. This compound also yielded an IC50 in assay [2] of 4.1 µM.

`COc1cc(C2=CCOc3ccc(-c4ccccc4)cc32)cc(OC)c1OC`: growth in assay [1] was halved (GI50) at 400 nM. The inhibition in the assay listed under Ovis aries is < 10%.

As to `COc1cc(C2=CCOc3cc(F)ccc32)cc(OC)c1OC`, the inhibition at 10 µM in assay [4] was < 10%. Further, the inhibition in the assay listed under Ovis aries is < 10%.

Consider `COc1cc(C2=CCOc3cc(CO)ccc32)cc(OC)c1OC`, for which the inhibition at 10 µM in assay [4] was < 10%. The inhibition in the assay listed under Ovis aries is < 10%.

With `COc1ccc2c(c1O)OCC=C2c1cc(OC)c(OC)c(OC)c1`, the GI50 in assay [1] was 10 nM; in assay [3] it was 15 nM; in the assay on MDA-MB-231, 25 nM; in the assay with K562, 32 nM. The compound further registered a half-inhibitory concentration (IC50) in assay [2] of 3.7 µM.

By GI50 is commonly meant the concentration giving 50% growth inhibition. In general, IC50 refers to the point on the concentration scale where inhibition reaches its midpoint. In general, inhibition refers to the change of the read-out against control, counted positive when it falls.
